6 molecules from ChEMBL document CHEMBL1157674, “Nanomolar affinity, iminosugar-based chemical probes for specific labeling of lysosomal glucocerebrosidase” (Bioorg Med Chem, 2010) can be followed below.

Molecules are shown by their SMILES. Activity calls are given as the source filed them. No cut-off for these calls is given here.

Test [1] deals with Prunus dulcis. Description: Binding affinity to almond beta-glucosidase expressed in Escherichia coli BL21 (DE3) at 40 uM by fluorescence assay. An outline of the steps:
(§1)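 E. coli BL21(DE3) lysate (1 mg/mL protein by BCA) spiked with varying amounts of almond β-glucosidase. Probe added as 4 or 10 µL of a 1 mM stock in 100 µL, in HEPES/NaCl pH 7.4. Photolabeling at 366 nm, 30 min, 4 °C, then fluorescein-N3 click. SDS–PAGE with fluorescence scan and silver stain.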

Test [2] deals with T1, Lysosomal acid glucosylceramidase (Homo sapiens) (UniProt P04062).
T1 sequence (whole entry): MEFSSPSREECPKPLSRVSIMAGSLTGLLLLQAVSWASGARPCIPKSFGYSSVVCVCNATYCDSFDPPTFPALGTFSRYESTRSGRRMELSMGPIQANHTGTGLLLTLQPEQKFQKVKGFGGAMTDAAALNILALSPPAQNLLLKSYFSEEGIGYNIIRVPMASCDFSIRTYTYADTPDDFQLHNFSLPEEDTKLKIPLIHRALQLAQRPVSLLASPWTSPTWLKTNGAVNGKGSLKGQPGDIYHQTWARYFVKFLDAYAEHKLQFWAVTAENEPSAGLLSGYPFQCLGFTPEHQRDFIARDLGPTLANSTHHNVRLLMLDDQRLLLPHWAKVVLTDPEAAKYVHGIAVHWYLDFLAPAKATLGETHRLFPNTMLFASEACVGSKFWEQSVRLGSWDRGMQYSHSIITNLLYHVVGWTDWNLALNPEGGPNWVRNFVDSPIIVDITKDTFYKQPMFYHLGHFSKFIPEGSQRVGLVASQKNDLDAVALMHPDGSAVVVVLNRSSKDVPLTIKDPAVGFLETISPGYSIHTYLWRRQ
The experiment in a line: Displacement of deoxynojirimycin from human GBA at 5 uM by fluorescence assay. An outline of the steps: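 Competition labeling: Ceredase with probe plus 0, 0.5, 5 or 25 µL of 1 mM deoxynojirimycin stock in 50 µL, 50 mM HEPES pH 6.1. UV irradiation at 366 nm for 30 min at 4 °C, then fluorescein-N3 click and SDS–PAGE fluorescence read-out.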

In test [3] the target is T1, Lysosomal acid glucosylceramidase (Homo sapiens). Description: Binding affinity to human GBA at 0.1 uM by fluorescence assay. A digest of the protocol:
(§2)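 Ceredase (human placental GBA) photolabeled in 50 µL with probe at 10, 5, 3, 1, 0.5 or 0.1 µM in 50 mM HEPES pH 6.1. UV 366 nm, 30 min, 4 °C. Then CuSO4/TCEP click with fluorescein-N3 for 16 h at 4 °C, denaturation at 95 °C, SDS–PAGE and fluorescence scanning.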

A short description of test [4]: Displacement of PNPG from almond beta-glucosidase by UV spectroscopy. Also on record: species or system Prunus dulcis. An outline of the steps: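 Almond β-glucosidase with p-nitrophenyl β-D-glucopyranoside (0.2–5 mM) in 0.1 M acetate buffer pH 5.0, 150 µL wells. After 15 min at 37 °C, p-nitrophenol read at 405 nm. Ki derived by varying both inhibitor and substrate concentrations.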

The target in test [5] is T1, Lysosomal acid glucosylceramidase (Homo sapiens). Description: Binding affinity to human GBA at 10 uM by fluorescence assay. An outline of the steps: as §2
Test [6] concerns Prunus dulcis. The experiment in a line: Binding affinity to almond beta-glucosidase expressed in Escherichia coli BL21 (DE3) at 100 uM by fluorescence assay. An outline of the steps: as §1
The subject of test [7] is Prunus dulcis. Description: Binding affinity to almond beta-glucosidase at 40 uM after 30 mins by fluorescence assay. An outline of the steps:
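Almond β-glucosidase from a 1 mg/mL stock, with probe added from a 1 mM stock in 5% DMSO/water, in 50 mM HEPES, 150 mM NaCl, pH 7.4. UV irradiation at 366 nm for 30 min at 4 °C; a non-irradiated control was kept dark. Then CuSO4/TCEP click with fluorescein-N3 for 1 h at rt. SDS–PAGE, fluorescence scan, then silver stain.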

For another test, the target named is T2, Beta-glucosidase (Homo sapiens, UniProt Q9HCG7).
T2 sequence (Q9HCG7 whole entry): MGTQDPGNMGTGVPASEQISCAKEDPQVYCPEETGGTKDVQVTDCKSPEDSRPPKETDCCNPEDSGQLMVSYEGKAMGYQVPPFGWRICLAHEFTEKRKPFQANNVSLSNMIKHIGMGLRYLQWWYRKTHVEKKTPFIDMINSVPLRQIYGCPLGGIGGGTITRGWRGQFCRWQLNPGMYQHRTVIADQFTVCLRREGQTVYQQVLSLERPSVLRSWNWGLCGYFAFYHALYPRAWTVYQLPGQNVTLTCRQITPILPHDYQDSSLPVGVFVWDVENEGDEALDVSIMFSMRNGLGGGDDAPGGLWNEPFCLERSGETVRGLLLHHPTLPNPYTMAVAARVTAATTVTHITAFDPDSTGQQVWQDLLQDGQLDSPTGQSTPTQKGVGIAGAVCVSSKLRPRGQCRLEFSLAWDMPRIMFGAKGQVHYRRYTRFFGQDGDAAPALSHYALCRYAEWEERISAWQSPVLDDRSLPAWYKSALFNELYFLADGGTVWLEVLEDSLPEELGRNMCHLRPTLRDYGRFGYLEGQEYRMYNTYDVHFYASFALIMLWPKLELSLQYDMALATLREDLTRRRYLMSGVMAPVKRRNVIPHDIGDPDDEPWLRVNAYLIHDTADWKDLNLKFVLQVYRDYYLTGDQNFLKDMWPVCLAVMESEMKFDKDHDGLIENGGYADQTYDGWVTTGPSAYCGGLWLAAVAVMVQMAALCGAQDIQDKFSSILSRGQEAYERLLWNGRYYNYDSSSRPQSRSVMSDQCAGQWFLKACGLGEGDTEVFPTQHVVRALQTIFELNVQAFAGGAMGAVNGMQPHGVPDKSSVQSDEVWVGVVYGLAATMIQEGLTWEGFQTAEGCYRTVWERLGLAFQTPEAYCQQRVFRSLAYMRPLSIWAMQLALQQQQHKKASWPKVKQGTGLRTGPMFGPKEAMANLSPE
Description: Displacement of 4-methylumbelliferyl from non-lysosomal GBA2 by fluorimetry.

Test [8] deals with T1, Lysosomal acid glucosylceramidase (Homo sapiens). Description: Binding affinity to GBA in human HeLa cell extract at 3 uM by fluorescence assay. Type of test: cell-free. A digest of the protocol: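 300 ng Ceredase with increasing HeLa cell lysate (0.5 mg/mL stock; 0–40 µL) in 50 mM HEPES pH 6.1 with probe. UV 366 nm, 30 min, 4 °C. Then fluorescein-N3 click, SDS–PAGE, fluorescence scan and silver stain. Lysate prepared from 2.5×10^5 PBS-washed cells by detergent extraction; protein measured by BCA.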

Test [9] has as its target T3, Lysosomal acid glucosylceramidase (Homo sapiens, UniProt P04062).
T3 sequence (P04062 whole entry): T1 sequence (whole entry)
Description: Displacement of 4-methylumbelliferyl from human GBA by fluorimetry.

Test [10] deals with T1, Lysosomal acid glucosylceramidase (Homo sapiens). The experiment in a line: Binding affinity to human GBA at 0.1 to 10 uM by fluorescence assay. A digest of the protocol: as §2
Test [11] can be described thus: Inhibition of Agrobacterium sp. beta-glucosidase.

For the molecule `C#CCOc1ccc(C(=O)c2ccc(O[C@@H]3O[C@H](CO)[C@@H](O)[C@H](O)[C@H]3O)cc2)cc1`, the result (in the test on Prunus dulcis [1]; in test [2]; in test [5]; with Prunus dulcis [6]; in the test with Prunus dulcis [7]) was Active. The result in test [3] was inactive. The same molecule showed an inhibition constant Ki in [4] of 588 µM.

In the case of `C#CCOc1ccc(C(=O)c2ccc(C(=O)NCCCN3C[C@H](O)[C@@H](O)[C@H](O)[C@H]3CO)cc2)cc1`, the result in test [2], in test [8] and in [5] was Active. Besides, the outcome in test [3] was inactive. For the same molecule, the affinity in test [4] corresponds to a Ki of 1.3 µM. Also, the IC50 at Beta-glucosidase came to 20 nM; in test [9] it was 350 nM.

Turning to `C#CCOc1ccc(C(=O)CCC(=O)NCCCN2C[C@H](O)[C@@H](O)[C@H](O)[C@H]2CO)cc1`, the outcome in test [2] was Active. The molecule also registered a Ki in test [4] of 6.4 µM. In addition, the IC50 on Beta-glucosidase is 75 nM; in test [9] it was 1650 nM. Further, the result in [10] was inactive.

`C#CCOc1ccc(C(=O)c2ccc(O)cc2)cc1`: in the test on Prunus dulcis [6], the result was Active.

As for `OC[C@H]1NC[C@H](O)[C@@H](O)[C@@H]1O` [DUVOGLUSTAT], the Ki in [4] came to 167 µM.

Regarding `CN(C)c1cccc2c(S(=O)(=O)NC[C@H]3N[C@H](CO)[C@@H](O)[C@@H]3O)cccc12`, in test [11], the inhibition constant (Ki) worked out at 2 nM.

For orientation: Ki means the equilibrium dissociation constant of an inhibitor or competing ligand from its target. A high value points to weaker binding. Usually IC50 stands for the point on the concentration scale where inhibition reaches its midpoint.
